Experimental data from ChEMBL document CHEMBL1140064, “Anxiolytic-like effects of N,N-dialkyl-2-phenylindol-3-ylglyoxylamides by modulation of translocator protein promoting neurosteroid biosynthesis” (J Med Chem, 2008).

Experiments:
C6 = assay: Induction of pregnenolone biosynthesis in rat C6 cells assessed as increase in pregnenolone level at 40 uM after 2 hrs by ELISA relative to control; assay type: functional
In short: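 Rat C6 glioma cells grown in DMEM with 10% FBS, 2 mM L-glutamine, penicillin/streptomycin, seeded ~10 000 cells/well. Exposed to compound at 40 µM for 2 h at 37 °C, with DMSO/ethanol ≤0.5% (v/v) kept constant. Pregnenolone secreted into the medium measured by competitive ELISA; mean ± SEM of at least three determinations.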

Translocator protein = Translocator protein (Rattus norvegicus, UniProt P16257); assay: Displacement of [3H]PK11195 from translocator protein in rat kidney mitochondrial membrane; assay type: cell membranes
Rattus norvegicus [1] = assay: Anxiolytic activity in Sprague-Dawley rat assessed as increase in total number of open arm entries at 30 mg/kg, ip by plus-maze test; assay type: functional; conditions: route intraperitoneal
In short: (§1)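 Male Sprague-Dawley rats (180-200 g), group-housed 6/cage at 24 ± 1 °C, 12 h light/dark, free food and water except during testing. Dosed ip. Elevated four-arm maze (two open, two enclosed arms); entries into and time in open arms, and total arm entries, scored over a 5 min session versus vehicle-treated controls.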

Rattus norvegicus [2] = assay: Anxiolytic activity in Sprague-Dawley rat assessed as reduction of total number of open arm entries at 50 mg/kg, ip after 5 mins by plus-maze test; assay type: functional; conditions: route intraperitoneal; in short: as §1

Translocator protein, sequence (P16257 whole entry, looked up): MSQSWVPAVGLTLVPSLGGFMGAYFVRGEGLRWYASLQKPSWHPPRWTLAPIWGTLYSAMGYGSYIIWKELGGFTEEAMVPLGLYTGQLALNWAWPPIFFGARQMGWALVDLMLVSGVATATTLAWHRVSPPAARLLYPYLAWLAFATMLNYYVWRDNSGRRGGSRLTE

Row | SMILES | Activity (C6) [%] | Ki (Translocator protein) [nM] | Activity (Rattus norvegicus [1]) | Activity (Rattus norvegicus [2])
1 | CCCN(CCC)C(=O)C(=O)c1c(-c2ccc(Cl)cc2)[nH]c2ccccc12 | 40 |  |  | 
2 | CCCCCCN(CCCCCC)C(=O)C(=O)c1c(-c2ccccc2)[nH]c2ccccc12 | 30 |  |  | 
3 | CCCCN(CCCC)C(=O)C(=O)c1c(-c2ccccc2)[nH]c2ccccc12 | 23 |  |  | 
4 | CCN(Cc1ccccc1)C(=O)C(=O)c1c(-c2ccc(Cl)cc2)[nH]c2ccccc12 | 136 | 1.3 |  | 
5 | CCCCCCN(CCCCCC)C(=O)C(=O)c1c(-c2ccccc2)[nH]c2c(C)cccc12 | 63 | 1.9 |  | 
6 | CCN(Cc1ccccc1)C(=O)C(=O)c1c(-c2ccccc2)[nH]c2ccccc12 | 20 | 11 |  | 
7 | CCCCN(C)C(=O)C(=O)c1c(-c2ccccc2)[nH]c2ccc(Cl)cc12 | 70 | 3.9 |  | 
8 | CCCCCN(C)C(=O)C(=O)c1c(-c2ccccc2)[nH]c2ccc(Cl)cc12 | 76 | 3.6 |  | 
9 | CCCN(CCC)C(=O)C(=O)c1c(-c2ccccc2)[nH]c2c(Cl)cccc12 | 0 | 14 |  | 
10 | CCCCN(CC)C(=O)C(=O)c1c(-c2ccccc2)[nH]c2ccc(Cl)cc12 | 72 | 1.8 |  | 
11 | CCCCN(C)C(=O)C(=O)c1c(-c2ccc(Cl)cc2)[nH]c2ccc(Cl)cc12 | 67 | 0.15 |  | 
12 | CCCCCCN(CCCCCC)C(=O)C(=O)c1c(-c2ccccc2)[nH]c2c(Cl)cccc12 | 0 | 2.4 |  | 
13 | CCCCN(CCCC)C(=O)C(=O)c1c(-c2ccccc2)[nH]c2c(C)cccc12 | 71 | 6 |  | 
14 | CCN(Cc1ccccc1)C(=O)C(=O)c1c(-c2ccccc2)[nH]c2ccc(F)cc12 |  | 1.33 |  | 
15 | CCN(Cc1ccccc1)C(=O)C(=O)c1c(-c2ccc(F)cc2)[nH]c2ccc(Cl)cc12 | 0 | 4.01 |  | 
16 | CCN(Cc1ccccc1)C(=O)C(=O)c1c(-c2ccccc2)[nH]c2c(Cl)cccc12 | 0 | 5 |  | 
17 | CCCN(CCC)C(=O)C(=O)c1c(-c2ccc(F)cc2)[nH]c2ccc(Cl)cc12 | 42 | 2.83 |  | 
18 | CCCCN(CCCC)C(=O)C(=O)c1c(-c2ccc(F)cc2)[nH]c2ccc(Cl)cc12 | 37 | 3.05 |  | 
19 | CCN(Cc1ccccc1)C(=O)C(=O)c1c(-c2ccc(Cl)cc2)[nH]c2ccc(Cl)cc12 | 171 |  |  | 
20 | CCN(Cc1ccccc1)C(=O)C(=O)c1c(-c2ccc(C)cc2)[nH]c2ccccc12 | 86 | 2.64 |  | 
21 | CCN(Cc1ccccc1)C(=O)C(=O)c1c(-c2ccccc2)[nH]c2c(C)cccc12 | 0 | 2.3 |  | 
22 | CCN(Cc1ccccc1)C(=O)C(=O)c1c(-c2ccccc2)[nH]c2ccc(Cl)cc12 | 85 | 4.6 |  | 

Row | SMILES | Activity (C6) [%] | Ki (Translocator protein) [nM] | Activity (Rattus norvegicus [1]) | Activity (Rattus norvegicus [2])
23 | CCCCN(C)C(=O)C(=O)c1c(-c2ccc(Cl)cc2)[nH]c2ccccc12 |  | 11 |  | 
24 | CCCCN(CC)C(=O)C(=O)c1c(-c2ccc(Cl)cc2)[nH]c2ccccc12 | 32 | 3.6 |  | 
25 | CCN(C)C(=O)C(=O)c1c(-c2ccc(Cl)cc2)[nH]c2ccc(Cl)cc12 | 0 | 9.54 |  | 
26 | CCCCN(C)C(=O)C(=O)c1c(-c2ccccc2)[nH]c2ccccc12 | 32 | 53.3 |  | 
27 | CCN(Cc1ccccc1)C(=O)C(=O)c1c(-c2ccc(C(F)(F)F)cc2)[nH]c2ccccc12 |  | 1 |  | 
28 | CCCCN(CCCC)C(=O)C(=O)c1c(-c2ccccc2)[nH]c2c(Cl)cccc12 | 0 | 3.4 |  | 
29 | CCN(Cc1ccccc1)C(=O)C(=O)c1c(-c2ccc(F)cc2)[nH]c2ccccc12 | 96 | 1.68 |  | 
30 | CCN(Cc1ccccc1)C(=O)C(=O)c1c(-c2ccccc2)[nH]c2ccc([N+](=O)[O-])cc12 | 0 | 18.3 |  | 
31 | CCCN(CCC)C(=O)C(=O)c1c(-c2ccccc2)[nH]c2ccc(F)cc12 | 66 | 2.67 |  | 
32 | CCCCN(CCCC)C(=O)C(=O)c1c(-c2ccc(C(F)(F)F)cc2)[nH]c2ccccc12 | 60 | 1.16 |  | 
33 | CCCCCCN(CCCCCC)C(=O)C(=O)c1c(-c2ccc(C(F)(F)F)cc2)[nH]c2ccccc12 | 85 | 1 |  | 
34 | CCCCN(CCCC)C(=O)C(=O)c1c(-c2ccc(F)cc2)[nH]c2ccc(F)cc12 | 91 | 4.36 |  | 
35 | CCCCCCN(CCCCCC)C(=O)C(=O)c1c(-c2ccc([N+](=O)[O-])cc2)[nH]c2ccccc12 | 88 | 0.23 |  | 
36 | CCCCCCN(CCCCCC)C(=O)C(=O)c1c(-c2ccc(F)cc2)[nH]c2ccc(F)cc12 | 40 | 0.95 |  | 
37 | CCCCN(CCCC)C(=O)C(=O)c1c(-c2ccc([N+](=O)[O-])cc2)[nH]c2ccccc12 | 64 | 0.27 |  | 
38 | CCCCCCN(CCCCCC)C(=O)C(=O)c1c(-c2ccccc2)[nH]c2ccc(F)cc12 | 36 | 0.37 |  | 
39 | CCCN(CCC)C(=O)C(=O)c1c(-c2ccccc2)[nH]c2ccc(OC)cc12 | 45 | 328 |  | 
40 | CCCN(CCC)C(=O)C(=O)c1c(-c2ccccc2)[nH]c2ccc([N+](=O)[O-])cc12 | 91 | 20.2 |  | 
41 | CCCCN(CCCC)C(=O)C(=O)c1c(-c2ccccc2)[nH]c2ccc(OC)cc12 | 36 | 65.2 |  | 
42 | CCCCCCN(CCCCCC)C(=O)C(=O)c1c(-c2ccccc2)[nH]c2ccc(OC)cc12 | 87 | 35.5 |  | 
43 | CCN(Cc1ccccc1)C(=O)C(=O)c1c(-c2ccccc2)[nH]c2ccc(OC)cc12 |  | 69.5 |  | 
44 | CCCCCN(C)C(=O)C(=O)c1c(-c2ccc(Cl)cc2)[nH]c2ccccc12 | 65 | 3.4 |  | 

Row | SMILES | Activity (C6) [%] | Ki (Translocator protein) [nM] | Activity (Rattus norvegicus [1]) | Activity (Rattus norvegicus [2])
45 | CCCN(CCC)C(=O)C(=O)c1c(-c2ccccc2)[nH]c2c(C)cccc12 | 129 | 25 |  | 
46 | CCN(C)C(=O)C(=O)c1c(-c2ccccc2)[nH]c2ccccc12 |  | 940 |  | 
47 | CCN(Cc1ccccc1)C(=O)C(=O)c1c(-c2ccc(F)cc2)[nH]c2ccc(F)cc12 |  | 1.67 |  | 
48 | CCCCN(CC)C(=O)C(=O)c1c(-c2ccc(Cl)cc2)[nH]c2ccc(Cl)cc12 | 11 | 0.36 |  | 
49 | CCCCCN(C)C(=O)C(=O)c1c(-c2ccccc2)[nH]c2ccccc12 | 36 | 12.1 |  | 
50 | CCN(Cc1ccccc1)C(=O)C(=O)c1c(-c2ccc([N+](=O)[O-])cc2)[nH]c2ccccc12 | 103 | 0.55 |  | 
51 | CCCCCCN(CCCCCC)C(=O)C(=O)c1c(-c2ccc(F)cc2)[nH]c2ccc(Cl)cc12 | 135 | 7.75 | 9.8 | 2
52 | CCCCCN(C)C(=O)C(=O)c1c(-c2ccc(Cl)cc2)[nH]c2ccc(Cl)cc12 | 31 | 0.18 |  | 
53 | CCCN(CCC)C(=O)C(=O)c1c(-c2ccc(F)cc2)[nH]c2ccc(F)cc12 | 17 | 6.73 |  | 
54 | CCCCCCN(CCCCCC)C(=O)C(=O)c1c(-c2ccccc2)[nH]c2ccc([N+](=O)[O-])cc12 | 115 | 30.3 |  | 
55 | CCCCN(CCCC)C(=O)C(=O)c1c(-c2ccccc2)[nH]c2ccc([N+](=O)[O-])cc12 | 102 | 21.6 |  | 
56 | CCCCN(CCCC)C(=O)C(=O)c1c(-c2ccccc2)[nH]c2ccc(F)cc12 | 88 | 4 |  | 
57 | CCCN(CCC)C(=O)C(=O)c1c(-c2ccc([N+](=O)[O-])cc2)[nH]c2ccccc12 | 70 | 0.95 |  | 
58 | CCCN(CCC)C(=O)C(=O)c1c(-c2ccc(C(F)(F)F)cc2)[nH]c2ccccc12 | 66 | 1.69 |  | 
59 | CCCCN(CC)C(=O)C(=O)c1c(-c2ccccc2)[nH]c2ccccc12 | 43 | 12.6 |  | 
60 | CCCN(CCC)C(=O)C(=O)c1c(-c2ccccc2)[nH]c2ccc(Cl)cc12 | 10 |  |  | 
61 | CCCN(CCC)C(=O)C(=O)c1c(-c2ccc(Cl)cc2)[nH]c2ccc(Cl)cc12 | 49 |  |  | 
62 | CCCN(CCC)C(=O)C(=O)c1c(-c2ccccc2)[nH]c2ccccc12 | 8 |  |  | 
63 | CCC(C)N(C)C(=O)c1cc2ccccc2c(-c2ccccc2Cl)n1 (stereo not given) [PK-11195] | 48 |  |  | 
64 | CN1C(=O)CN=C(c2ccc(Cl)cc2)c2cc(Cl)ccc21 [RO-54864] | 41 |  |  | 
